High-throughput results from PubChem.
This is a sample that favours compounds with a hit; in the whole collection about 2.9% have one here.
TRPC4 inh: inhibitors of mouse TRPC4 channel, primary screen, Fluo4 calcium, HEK293 TRPC4beta/mu-opioid cells. actives 0.39% (n = 300,000). B-score at 10 µM. DAMGO-evoked Fluo4 calcium flux; active compounds read low;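 active = B-score over 3 SD under the library average, no early fluorescence shift, positive overall ratio signal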
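test system = HEK293 cells with stable TRPC4beta plus mu-opioid receptor expression | detection = Fluo4 Ca2+ flux fluorescence | read-out = integrated fluorescence ratio relative to baseline, converted to per-well B score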
Kir21 block: inhibitors of mouse Kir2.1 inward-rectifier potassium channel; Inward rectifier potassium channel 2 (Mus musculus), P35561; HEK293-Kir2.1, FluxOR thallium flux fluorescence; active compounds read low; B-score at 10 µM; actives 0.85% (n = 310,000); AID 1672, 2009;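 active = fluorescence ratio B-score at or below minus 3 SD of library scores, with starting-brightness B-score within 2 SD, cut at about -4.2 in these data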;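 also: channel flux triggered by added potassium and thallium sulfate stimulus; B-score of peak minus minimum fluorescence over baseline after thallium stimulus; more negative B-score means stronger Kir2.1 block with less thallium influx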
Target sequence (P35561 whole entry, looked up): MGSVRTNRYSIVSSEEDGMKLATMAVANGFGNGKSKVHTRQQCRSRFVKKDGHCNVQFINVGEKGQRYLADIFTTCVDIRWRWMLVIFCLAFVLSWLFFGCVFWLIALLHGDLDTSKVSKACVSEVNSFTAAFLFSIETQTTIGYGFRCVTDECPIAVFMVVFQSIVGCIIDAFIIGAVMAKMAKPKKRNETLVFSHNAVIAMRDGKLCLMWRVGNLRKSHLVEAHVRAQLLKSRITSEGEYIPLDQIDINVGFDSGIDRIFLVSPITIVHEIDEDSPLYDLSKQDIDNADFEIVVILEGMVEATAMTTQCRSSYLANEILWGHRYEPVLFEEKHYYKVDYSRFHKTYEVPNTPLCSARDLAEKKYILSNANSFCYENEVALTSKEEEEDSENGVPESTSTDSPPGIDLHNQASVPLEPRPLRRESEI
TRPC4 potent: positive allosteric modulators of TRPC4, primary screen, cell-based, mouse TRPC4beta, HEK293 mu-opioid, Fluo-4 calcium | Short transient receptor potential channel 4 (Mus musculus), Q9QUQ5 | DAMGO EC20, Fluo-4 Ca2+ flux; active compounds read high | B-score at 10 µM | actives 0.42% (n = 310,000);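 active = B-score of calcium response area above 5 SD of library B-scores, with initial fluorescence ratio within 5 SD of library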;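 also: B-score of integrated fluorescence ratio over time as area under calcium response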
TRPC6 inh: mouse TRPC6 channel inhibitors, primary screen, cell-based, HEK293, membrane potential dye; Short transient receptor potential channel 6 (Mus musculus), Q61143; ACh-evoked depolarization; active compounds read low; B-score at 10 µM; actives 1.1% (n = 310,000); AID 2553, 2010;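 active = B-score under library mean minus 3 SD, initial fluorescence not abnormally high, positive integrated signal ratio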;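 also: B-score derived from integrated fluorescence ratio over the kinetic read; more negative B-score means stronger inhibition of depolarization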
TRPC6 act: mouse TRPC6 channel activators, primary screen, cell-based, HEK293, membrane potential dye; Short transient receptor potential channel 6 (Mus musculus), Q61143; HEK293-TRPC6 membrane potential dye fluorescence; active compounds read high; B-score at 10 µM; actives 0.13% (n = 310,000);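 active = B-score of the integrated fluorescence ratio above library mean plus 3 SD, and starting fluorescence ratio within library mean plus 5 SD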;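 also: higher score means more depolarization so channel activation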
TRPC4 act: activators of mouse TRPC4 channel, primary screen, Fluo4 calcium, HEK293 TRPC4beta/mu-opioid cells; Fluo4 calcium fluorescence; active compounds read high; actives 0.49% (n = 310,000); B-score at 10 µM;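 active = B-score above 5 SD of library B-scores, and initial fluorescence ratio not above library mean plus 5 SD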;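 also: positive B-score marks a calcium rise read as TRPC4 activation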
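Assay system: HEK293 cells stably co-expressing mouse TRPC4beta and mu-opioid receptor / Timing: Fluo4 dye loading 45 min at room temperature, 110 s recording / Signal: Fluo4 calcium-sensitive dye fluorescence, kinetic, 1 Hz baseline / Read-out: integrated baseline-normalised fluorescence ratio, converted to per-well B score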
TRPC4 spec 2: second selectivity test of TRPC6 inhibitors: effect on mouse TRPC4; shares compounds with TRPC6 inh; HEK293 TRPC4/MOR, membrane potential dye fluorescence; channel activated by saturating DAMGO dose; inhibition, % at 10 µM; actives 42% (n = 920); AID 2776;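 active = compounds whose fluorescence signal differed from control wells by over 3 SD, either direction, in both duplicate plates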
TRPC4 spec: mouse TRPC4 modulation by TRPC6 hits, confirmation, selectivity assay for TRPC6 inhibitor project, cell-based, HEK293 TRPC4/mu-opioid, membrane potential dye | shares compounds with TRPC6 inh | membrane potential fluorescence | activity change, negative = inhibition, % at 10 µM | actives 61% (n = 920) | AID 2777, 2010;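 active = rise or fall in signal beyond 3 SD of buffer-only wells in both replicate plates, either sign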;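 also: integrated kinetic ratio of fluorescence range over baseline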
HEK293 MPD ctr 2-1: nonspecific membrane potential effects, parental HEK293, confirmation, counter-screen for TRPC6 inhibitor project, cell-based, second counter screen; AID 2779, 2010; parental HEK293 membrane potential dye fluorescence; maximal acetylcholine challenge after compound addition; signal change vs control, % at 10 µM; shares compounds with TRPC6 inh; actives 31% (n = 920);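 active = membrane potential signal moving either way by over 3 SD of the maximum-effect control, in both duplicate plates, meaning non-specific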
HEK293 MPD ctr-1: membrane potential modulation in parental HEK293, confirmation, counter-screen for TRPC6 inhibitor project, cell-based | AID 2780, 2010 | shares compounds with TRPC6 inh | membrane potential signal change, % at 10 µM | parental HEK293 membrane potential dye fluorescence | actives 60% (n = 920);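 active = membrane potential signal shifting up or down by more than 3 SD of buffer-only wells, on both duplicate plates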
HEK293 MPD ctr-2: parental HEK293 membrane potential modulation, confirmation, counter-screen for TRPC6 modulator project, cell-based | actives 51% (n = 2,400) | AID 488924, 2010 | shares compounds with TRPC6 inh | membrane potential signal change, % at 10 µM | membrane potential dye fluorescence;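 active = membrane potential signal moves up or down beyond 5 SD from buffer-only wells, on both duplicate plates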
HEK293 MPD ctr 2-2: second check of TRPC6 modulator effects in parental HEK293 cells. shares compounds with TRPC6 inh. membrane potential dye fluorescence; after compound, maximal acetylcholine stimulation. inhibition, % at 10 µM. actives 14% (n = 2,400);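 active = membrane potential signal drops by more than 5 SD from the mean control signal, in both duplicate plates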;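 also: plate controls were acetylcholine ECmax control wells for no effect and buffer only wells for full effect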
TRPC4/MOR mod: TRPC4 modulation by TRPC6 hit compounds, confirmation, selectivity assay for TRPC6 modulator project, cell-based, HEK293 TRPC4/mu-opioid, membrane potential dye, mouse; shares compounds with TRPC6 inh; membrane potential fluorescence; percent change from control (negative = decrease, positive = increase), % at 10 µM; actives 69% (n = 2,400);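 active = membrane potential signal moved up or down beyond 5 SD of buffer control wells, in both duplicate plates, actives on both sides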;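 also: plate controls were assay buffer wells for no effect and DAMGO maximal-effect wells for full effect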
TRPC4 ctr inh 2: second selectivity test of TRPC6 modulators against mouse TRPC4; HEK293 TRPC4/mu-opioid, membrane potential dye fluorescence; stimulated with maximal-effect DAMGO; inhibition, % at 10 µM; AID 488928; actives 55% (n = 2,400); shares compounds with TRPC6 inh;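 active = drop in membrane potential signal beyond 5 SD of the control wells in both duplicate plates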;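 also: TRPC4 counter screen for TRPC6 hits run under conditions tuned for TRPC6 not TRPC4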
TRPC6 block conf: mouse TRPC6 channel inhibitors, confirmation, HEK293 cells, membrane potential dye, duplicate. shares compounds with TRPC6 inh. ACh-evoked depolarization. inhibition, % at 10 µM. actives 43% (n = 3,300);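 active = fluorescence ratio falls more than 5 SD below the full-stimulation control mean, in both duplicate runs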;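 also: integrated fluorescence ratio of peak minus minimum over baseline after agonist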
TRPC6 act confirm: mouse TRPC6 channel activators, confirmation, HEK293 cells, membrane potential dye, duplicate | shares compounds with TRPC6 inh | HEK293-TRPC6 membrane potential dye fluorescence, FDSS | activation, % at 10 µM | actives 11% (n = 2,800) | AID 488961, 2010;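 active = ratio signal rise beyond 5 SD above unstimulated control wells' mean, seen in both duplicate runs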;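 also: plate controls were buffer EC0 wells for no effect and acetylcholine ECmax response for full effect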
An asterisk follows results filed as active; i = inactive; · = not tested or not shown.

SMILES	TRPC4 inh	Kir21 block	TRPC4 potent	TRPC6 inh	TRPC6 act	TRPC4 act	TRPC4 spec 2	TRPC4 spec	HEK293 MPD ctr 2-1	HEK293 MPD ctr-1	TRPC6 block conf	TRPC6 act confirm	others
CCOC(CNC(=O)CN1C(=O)COc2ccc(S(=O)(=O)N3CCOCC3)cc21)OCC	i	0.51	i	-5.2*	i	i	·	·	·	·	i	i	HEK293 MPD ctr-2=i;HEK293 MPD ctr 2-2=i;TRPC4/MOR mod=i;TRPC4 ctr inh 2=i
O=C(COC(=O)c1cc(-c2cccs2)nn1-c1ccccc1)Nc1ccc(F)c([N+](=O)[O-])c1	i	0.19	i	i	i	i	·	·	·	·	·	·
Cc1c(C)n(Cc2ccccc2)c2ccc(C(=O)OCCN(C)C)cc12	i	-9.5*	i	-6*	i	i	·	·	·	·	56%*	i	HEK293 MPD ctr-2=i;HEK293 MPD ctr 2-2=i;TRPC4/MOR mod=i;TRPC4 ctr inh 2=72%*
CC(=O)Nc1ccc(N/C(N)=N/c2nc(C)cc(C)n2)cc1	i	2.4	i	i	i	i	·	·	·	·	·	·
OCCNCc1ccc(OCc2ccc(Cl)cc2Cl)cc1	i	-7.5*	i	-6.7*	i	i	68%*	8.3%*	283%*	11%*	i	·
